Measles CPE – protection of cells from measles virus | Measles virus-infected cells, CPE protection, absorbance | protection (pct of control), % at 4 µM | actives 1.5% (n = 140,000) | AID 841; in the data active = protection mostly above about 24%, no sharp cut-off; inactive = mostly below about 26%
Phagocytosis inh – macrophage phagocytosis inhibition. J774A.1 macrophage IgG-bead phagocytosis, imaging. inhibition, % at 5 µM. actives 0.07% (n = 110,000);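 active = inhibition above the mean of the plate negative controls plus 5 SD, cut at about 13% in these data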;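 note: phagocytic index as fraction of beads internalized from green versus red external bead signal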
Yeast life ext – extends the lifespan of yeast; AID 775; S. cerevisiae growth with nicotinamide, OD615; deaD strain in restrictive glucose medium; actives 0.68% (n = 130,000); inhibition of the nicotinamide effect, % at 10 µM;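 active = inhibition above a set limit, placed 3 SD over the median of all compounds, cut at about 26% in these data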
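assay system = DeaD-strain S. cerevisiae | buffer or medium = restrictive glucose medium | reagent = 1.5 mM nicotinamide | compound = 10 µM single point, 0.25% DMSO | incubation = 48 h compound exposure at 30 °C, humidified | signal = OD615 measurement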
RAM inhibit – yeast RAM network inhibition | actives 1.8% (n = 190,000) | inhibition, % at 50 µM | S. cerevisiae dse1pr::URA3 reporter, 5-FOA growth OD615, 2 d; analog-sensitive cbk1-as2 kinase mutant strain | AID 868;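 active = inhibition above a set limit, 3 SD over mean compound inhibition, cut at about 8.4% in these data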;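 note: inhibition rescues growth on 5-FOA so higher OD means more RAM inhibition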
Yeast growth inh – chemicals that inhibit yeast BB579 growth in restrictive medium (lifespan-shortening candidates). inhibition, % at 10 µM. actives 0.51% (n = 140,000). S. cerevisiae BB579 growth, OD615, 48 h;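 active = inhibition above a set limit, 3 SD over the mean compound inhibition, cut at about 44% in these data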
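Detection: OD615 turbidity measurement; Material: Saccharomyces cerevisiae DeaD strain BB579, replicative lifespan model yeast; Timing: 48 h exposure, 30 °C; Doses: single 10 µM dose; Medium: CSMM-D restrictive synthetic medium containing dextrose (glucose); Controls: amphotericin B at 10 µg/mL as positive control.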
Each line names hits and unclear results; the compound was inactive in the other large screens. Most compounds without a hit are left out; they make up all but 3.6% or so of the library.

Cn1c(CSc2ccccc2)c(C#N)c2ccccc21	none
COc1ccc(-c2n[nH]c3c2C(c2ccc(OC)c(OC)c2)N(c2ccccc2)C3=O)cc1 (stereo not given)	RAM inhibit 9.1
O=C(c1ccc(Cl)c(S(=O)(=O)N2CCCC2)c1)N1CCN(c2ncccn2)CC1	none (no result: Measles CPE, Phagocytosis inh, Yeast life ext, Yeast growth inh)
CCOc1ncccc1C(=O)NCCN1C(=O)S/C(=C/c2cccs2)C1=O	none
CC(O)CNc1nc2ccccc2n1CC(=O)NCCc1ccc(Cl)cc1 (stereo not given)	none
CCOc1ccc(C(=O)NC(=S)N(Cc2ccccc2)Cc2ccccc2)cc1	RAM inhibit 8.6 (no result: Phagocytosis inh)
Cc1ccc(C(=O)OCC(=O)NCc2ccco2)cc1	Yeast life ext 56
c1ccc(COc2ccc(CNCc3cccnc3)cc2)cc1	none (no result: Measles CPE, Phagocytosis inh, Yeast life ext, Yeast growth inh)
CN(Cc1ccccc1)S(=O)(=O)c1ccc2[nH]cc(C(=O)NCC3CCCO3)c(=O)c2c1 (stereo not given)	RAM inhibit 8.7 (no result: Phagocytosis inh)
O=C(CN1CCN(S(=O)(=O)c2ccccc2F)CC1)Nc1ccccc1C(=O)c1ccccc1	RAM inhibit 11 (no result: Measles CPE, Phagocytosis inh, Yeast life ext, Yeast growth inh)
COc1ccc(-c2cc(C(F)(F)F)nc(SCCC(=O)N3CCCC3)n2)cc1	RAM inhibit 8.8 (no result: Phagocytosis inh, Yeast life ext)
Cc1nn(Cc2ccc([N+](=O)[O-])cc2)c(=O)n1-c1c(F)cccc1F	none
COc1cc(C(=O)OCC(=O)c2cc(C)n(C)c2C)cc(NC(=O)c2ccco2)c1OC	Measles CPE 53
CCC(OC(=O)C(NC(=O)c1ccccc1)c1ccccc1)C(=O)Nc1cc(C)on1 (stereo not given)	Measles CPE 47
CCOC(=O)/C(=C\c1ccccc1)C(=O)c1cc(C(C)=O)c(Nc2ccccc2)s1	none
COc1ccc(CNC(=O)CCCc2ccccc2)cc1	Measles CPE 31
COC(=O)c1cc2sccc2n1Cc1nc(-c2cccc(Cl)c2)oc1C	none
O=C(COC(=O)COc1ccc(Cl)cc1)Nc1ccc(F)c([N+](=O)[O-])c1	none
C/C(N)=C(/C#N)C(=O)COC(=O)c1cccc2ccccc12	none
O=C(O)CCC(=O)Nc1ccc(C(=O)OCC(=O)c2ccc(Cl)cc2Cl)cc1	RAM inhibit 8.7 (no result: Measles CPE, Phagocytosis inh, Yeast life ext, Yeast growth inh)
CC(C)(C)c1ccc(CN2N=C(/C=C/c3ccccc3)CCC2=O)cc1	RAM inhibit 9.8 (no result: Measles CPE, Phagocytosis inh, Yeast life ext, Yeast growth inh)
Cc1cc(OC(F)F)ccc1NC(=O)Nc1ccc([N+](=O)[O-])cc1	none
Cc1ccc(C(=O)Nc2ccc3c(c2)OCO3)cc1	none
CCC(CC)NC(=O)c1cccc(Oc2ccccc2)c1	none (no result: Measles CPE, Phagocytosis inh, Yeast life ext, Yeast growth inh)
CCOC(=O)c1cnc(Nc2nc3ccccc3o2)nc1CN1CCN(C)CC1	none (no result: Phagocytosis inh)
COc1ccc(C(=O)NCC(=O)OCC(=O)N2CCC(C)CC2)cc1OC	none (no result: Measles CPE, Phagocytosis inh, Yeast life ext, Yeast growth inh)
N#Cc1ccc(-c2ccc(OCC(=O)NCCc3ccccc3)cc2)cc1	Yeast life ext 46
CCC(C)(C(=O)Nc1ccccc1C)N(C(=O)CNC(C)=O)c1ccccc1C (stereo not given)	none
Cc1ccc(Sc2nc([N+](=O)[O-])nn2C)cc1	none
Cc1ccc(C2C(/C=C3/SC(=S)NC3=O)=C(c3cccs3)Oc3ccccc32)cc1 (stereo not given)	RAM inhibit 10
COC(=O)CC(c1ccc(C(C)C)cc1)n1cccc1 (stereo not given)	none (no result: Measles CPE, Phagocytosis inh, Yeast life ext, Yeast growth inh)
COc1ccccc1Oc1c(C)oc2cc(OC(=O)c3ccco3)ccc2c1=O	none
COc1ccc(OCc2nc(C#N)c(N3CCN(c4ccc(OC)cc4)CC3)o2)cc1	RAM inhibit 8.4 (no result: Phagocytosis inh)
COc1ccc(CN2CCNC(=O)C2CC(=O)NCCSc2nccn2C)cc1OC (stereo not given)	none (no result: Measles CPE, Phagocytosis inh, Yeast life ext, Yeast growth inh)
Cc1c(NC(=S)NC(NC(=O)C(C)C)C(Cl)(Cl)Cl)c(=O)n(-c2ccccc2)n1C (stereo not given)	none (no result: Phagocytosis inh)
Cc1ccc(C)n1-c1sc2c(c1C#N)CCCC2	RAM inhibit 10 (no result: Phagocytosis inh, Yeast life ext)
CCOC(=O)c1ccc(Nc2nc(=O)c3cccnc3s2)cc1	Measles CPE 71 (no result: Phagocytosis inh)
COC(=O)CN(c1ccc(OC)cc1)S(=O)(=O)c1ccc(OC)c(OC)c1	none
Cc1nn(-c2ccc([N+](=O)[O-])cc2)c2c1C(c1cccc(Br)c1)N1C(=N2)C(=O)Nc2ccccc21 (stereo not given)	RAM inhibit 10
CCCC(=O)Nc1ccccc1Sc1ncnc2scc(-c3ccccc3)c12	Yeast life ext 44
COc1ccc(Nc2ccc(S(=O)(=O)N3CCCCCC3)cc2[N+](=O)[O-])cc1	none
COc1ccc(Cl)cc1N1C(=N)SCC1=O	none (no result: Measles CPE, Phagocytosis inh, Yeast life ext, Yeast growth inh)
S=C(NCCc1cnc[nH]1)NC1CCCC1	none (no result: Measles CPE, Phagocytosis inh, Yeast life ext, Yeast growth inh)
CCN(C(=S)NCc1ccccc1)c1ccccc1	none (no result: Measles CPE, Phagocytosis inh, Yeast life ext, Yeast growth inh)

Bioassay records as filed in PubChem.
